{"source": "ChEMBL document CHEMBL1275560", "about": "“Serial daptomycin selection generates daptomycin-nonsusceptible Staphylococcus aureus strains with a heterogeneous vancomycin-intermediate phenotype” (2008)", "key": {"Staphylococcus aureus [1]": {"system": "Staphylococcus aureus", "test": "Antimicrobial activity against methicillin-resistant Staphylococcus aureus N315DeltaIP by Etest method", "assay_type": "functional", "procedure,_shortened": "(§1)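 Etest MICs on Mueller-Hinton agar, run per manufacturer. Fosfomycin plates carried 25 µg/ml glucose-6-phosphate. Daptomycin Etest was also done with 200 µM GdCl3 in agar. Daptomycin MICs were read at 24 h and again at 48 h to capture slowly growing resistant subpopulations.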"}, "Staphylococcus aureus [2]": {"system": "Staphylococcus aureus", "test": "Antimicrobial activity against methicillin-resistant Staphylococcus aureus N315DeltaIP by Etest method in presence of 200 uM GdCl3"}, "Staphylococcus aureus [3]": {"system": "Staphylococcus aureus", "test": "Antimicrobial activity against Staphylococcus aureus 10*3d1 by Etest method", "assay_type": "functional", "procedure,_shortened": "(§2)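 MICs read by Etest on Mueller-Hinton agar, following the manufacturer's method. Agents tested were daptomycin, vancomycin, teicoplanin, linezolid, oxacillin, imipenem, bacitracin, fosfomycin and colistin. For fosfomycin the agar carried 25 µg/ml D-glucose-6-phosphate. The daptomycin Etest was also run with 200 µM gadolinium(III) chloride in the agar. Daptomycin MICs were read at both 24 h and 48 h.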"}, "Staphylococcus aureus [4]": {"system": "Staphylococcus aureus", "test": "Antimicrobial activity against methicillin-resistant Staphylococcus aureus 10*3d1 by Etest method in presence of 200 uM GdCl3", "assay_type": "functional", "procedure,_shortened": "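Etest on Mueller-Hinton agar containing gadolinium(III) chloride at 200 µM, used as a mechanosensitive channel (MscL) blocker; MICs read at 24 h and also at 48 h so a slowly growing resistant subpopulation is not missed. The strain is a two-step daptomycin-selected derivative of MRSA N315ΔIP, stocked at –80°C in 40% glycerol.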"}, "Staphylococcus aureus [5]": {"system": "Staphylococcus aureus", "test": "Antimicrobial activity against Staphylococcus aureus 10*3d1-10 by Etest method", "assay_type": "functional", "procedure,_shortened": "as §2"}, "Staphylococcus aureus [6]": {"system": "Staphylococcus aureus", "test": "Antimicrobial activity against methicillin-resistant Staphylococcus aureus N315DeltaIP assessed as decreased membrane potential", "assay_type": "functional, organism-based", "procedure,_shortened": "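Flow cytometry with DiOC2(3). Cells were grown to exponential phase (OD600 0.3) in MHB with 50 µg/ml calcium, then diluted 1:100 in kit buffer. GdCl3 was 200 µM final; CCCP-treated and heat-killed cells served as controls. TO-PRO-3 (500 nM) flagged damaged membranes. Dye at 30 µM, 4 min, room temperature. 10,000 cells per run, 488-nm excitation; red/green ratio of population mean fluorescence.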"}, "Staphylococcus aureus [7]": {"system": "Staphylococcus aureus", "test": "Antimicrobial activity against methicillin-resistant Staphylococcus aureus N315DeltaIP heteroresistant subpopulations by Etest method", "assay_type": "functional", "procedure,_shortened": "as §1"}}, "note": "The source made the active and inactive calls. No cut-off for these calls is given here."}
{"compound": "CCCCCCCCCC(=O)N[C@@H](Cc1c[nH]c2ccccc12)C(=O)N[C@H](CC(N)=O)C(=O)N[C@@H](CC(=O)O)C(=O)N[C@@H]1C(=O)NCC(=O)N[C@@H](CCCN)C(=O)N[C@@H](CC(=O)O)C(=O)N[C@H](C)C(=O)N[C@@H](CC(=O)O)C(=O)NCC(=O)N[C@H](CO)C(=O)N[C@@H]([C@H](C)CC(=O)O)C(=O)N[C@@H](CC(=O)c2ccccc2N)C(=O)O[C@@H]1C", "values": [{"measurement": "MIC", "setting": "Staphylococcus aureus [1]", "result": 0.5, "unit": "mg/L"}, {"measurement": "MIC", "setting": "Staphylococcus aureus [2]", "result": 0.5, "unit": "mg/L"}, {"measurement": "MIC", "setting": "Staphylococcus aureus [3]", "result": 3, "unit": "mg/L"}, {"measurement": "MIC", "setting": "Staphylococcus aureus [4]", "result": 3, "unit": "mg/L"}, {"measurement": "MIC", "setting": "Staphylococcus aureus [5]", "result": 1, "unit": "mg/L"}, {"measurement": "Activity", "setting": "Staphylococcus aureus [6]", "result": "Active"}]}
{"compound": "C[C@@H]1O[C@@H]1P(=O)(O)O", "note": "[FOSFOMYCIN]", "values": [{"measurement": "MIC", "setting": "Staphylococcus aureus [1]", "result": 12, "unit": "mg/L"}, {"measurement": "MIC", "setting": "Staphylococcus aureus [3]", "result": 0.5, "unit": "mg/L"}, {"measurement": "MIC", "setting": "Staphylococcus aureus [5]", "result": 2, "unit": "mg/L"}]}
{"compound": "C[C@@H](O)[C@H]1C(=O)N2C(C(=O)O)=C(SCCNC=N)C[C@H]12", "note": "[IMIPENEM ANHYDROUS]", "values": [{"measurement": "MIC", "setting": "Staphylococcus aureus [1]", "result": 2, "unit": "mg/L"}, {"measurement": "MIC", "setting": "Staphylococcus aureus [3]", "result": "> 32", "unit": "mg/L"}, {"measurement": "MIC", "setting": "Staphylococcus aureus [5]", "result": "> 32", "unit": "mg/L"}, {"measurement": "MIC", "setting": "Staphylococcus aureus [7]", "result": 3, "unit": "mg/L"}]}
{"compound": "Cc1onc(-c2ccccc2)c1C(=O)N[C@@H]1C(=O)N2[C@@H]1SC(C)(C)[C@@H]2C(=O)O", "note": "[OXACILLIN]", "values": [{"measurement": "MIC", "setting": "Staphylococcus aureus [1]", "result": 24, "unit": "mg/L"}, {"measurement": "MIC", "setting": "Staphylococcus aureus [3]", "result": "> 256", "unit": "mg/L"}, {"measurement": "MIC", "setting": "Staphylococcus aureus [5]", "result": "> 256", "unit": "mg/L"}, {"measurement": "MIC", "setting": "Staphylococcus aureus [7]", "result": 192, "unit": "mg/L"}]}
{"compound": "CN[C@H](CC(C)C)C(=O)N[C@H]1C(=O)N[C@@H](CC(N)=O)C(=O)N[C@H]2C(=O)N[C@H]3C(=O)N[C@H](C(=O)N[C@H](C(=O)O)c4cc(O)cc(O)c4-c4cc3ccc4O)[C@H](O)c3ccc(c(Cl)c3)Oc3cc2cc(c3O[C@@H]2O[C@H](CO)[C@@H](O)[C@H](O)[C@H]2O[C@H]2C[C@](C)(N)[C@H](O)[C@H](C)O2)Oc2ccc(cc2Cl)[C@H]1O", "note": "[VANCOMYCIN]", "values": [{"measurement": "MIC", "setting": "Staphylococcus aureus [1]", "result": 0.75, "unit": "mg/L"}, {"measurement": "MIC", "setting": "Staphylococcus aureus [3]", "result": 3, "unit": "mg/L"}]}
{"compound": "COLISTIN", "values": [{"measurement": "MIC", "setting": "Staphylococcus aureus [1]", "result": 256, "unit": "mg/L"}, {"measurement": "MIC", "setting": "Staphylococcus aureus [3]", "result": 192, "unit": "mg/L"}, {"measurement": "MIC", "setting": "Staphylococcus aureus [5]", "result": 192, "unit": "mg/L"}]}
